# Rpn11 block = blocks the human proteasome subunit Rpn11 | O00487 | human 26S proteasome, Ub4-pepOG fluorescence polarization; 20S core pre-blocked with epoxomicin | inhibition, % at 20 µM | hit rate 0.59% among 360,000 | AID 588493;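 active = inhibition at 20 µM, scaled to each plate's controls, above about 33%, limit read from the data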
# TPT1 inhibitor = inhibitors of Candida albicans tRNA 2'-phosphotransferase TPT1; recombinant caTPT1, FP RNA substrate dephosphorylation; inhibition, % at 5 µM; hit rate 0.81% among 300,000; AID 1962;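 active = inhibition above the mean of all tested compounds plus 3 SD, set per screening campaign, cut at about 24% in these data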
# CSN deneddyl inh = CSN deneddylation inhibition. Q92905. Purified CSN, SCF-Nedd8-OG deneddylation, fluorescence polarization. inhibition, % at 12.5 µM. hit rate 0.38% among 360,000;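 active = pattern-corrected inhibition above about 35%, with an unprinted fluorescence ratio check between 0.5 and 1.5, limit read from the data, passing the limit was not always enough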
#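 Schedule: reaction 90 min, room temperature / Assay system: HEK293T-derived human Csn5 enzyme / Input: Csn5 at 0.24 nM final / Measure: inhibition of Csn5 cleavage, % / Control set: substrate-only high control, full reaction low control / Technique: fluorescence polarization of the substrate / Buffer or medium: Tris/NaCl/DTT buffer, pH 7.5 / Reagent: SCFSkp2-Nedd8OG substrate at 10 nM final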
# SENP1 inh = inhibitors of human SENP1 SUMO protease catalytic domain | Q9P0U3 | recombinant SENP1 catalytic domain, CyPet-SUMO1-YPet FRET cleavage | inhibition, % at 10 µM | hit rate 0.21% among 360,000;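 active = inhibition at least 30% at 10 µM, raw YFP signal under a set limit, fluorescence ratio 0.5 to 1.5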
#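 Test system: recombinant human SENP1 catalytic domain, His6-tagged / Medium: pH 8 Tris buffer with EDTA, NaCl, BME, BSA, NP40, catalase / Also added: SUMO1 FRET substrate flanked by Cypet and Ypet, 25 nM / Times: 50 min reaction at room temperature / Signal: FRET, CFP and YFP emission / Control set: no-enzyme low control and enzyme-plus-DMSO high control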
# HNF4A DNA FP = change in binding of human HNF4 alpha to DNA; HNF4a-FITC DNA binding, fluorescence polarization, 1 h; activity change, % at 10 µM; hit rate 0.3% among 360,000; AID 1224865; in the data active = activity change above about 30%, passing the limit was not always enough
# Target sequence (P41235 whole entry, looked up): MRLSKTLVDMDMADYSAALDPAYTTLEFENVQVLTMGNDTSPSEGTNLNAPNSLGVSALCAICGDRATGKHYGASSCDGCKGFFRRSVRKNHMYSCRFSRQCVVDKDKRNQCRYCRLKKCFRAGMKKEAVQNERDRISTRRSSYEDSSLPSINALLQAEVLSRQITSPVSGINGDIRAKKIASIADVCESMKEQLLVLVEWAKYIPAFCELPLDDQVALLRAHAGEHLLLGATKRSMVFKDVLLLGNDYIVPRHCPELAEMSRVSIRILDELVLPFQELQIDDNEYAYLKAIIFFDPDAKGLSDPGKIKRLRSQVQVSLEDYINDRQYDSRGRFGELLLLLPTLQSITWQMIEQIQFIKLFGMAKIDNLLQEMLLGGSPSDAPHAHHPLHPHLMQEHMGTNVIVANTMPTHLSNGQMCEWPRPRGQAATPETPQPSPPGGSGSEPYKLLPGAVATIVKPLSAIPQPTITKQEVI
# HNF4A confirm = change in binding of human HNF4 alpha to DNA, retest; HNF4A-FITC DNA binding, fluorescence polarization, 1 h; shares compounds with HNF4A DNA FP; hit rate 99% among 210; activity change, % at 12.5 µM; call rule not given here
# Numbers stand for hits; . = inactive; / = no result shown. Sampled rows, rich in hits. Any-hit rate of the full collection: about 1.6%.
SMILES,Rpn11 block,TPT1 inhibitor,CSN deneddyl inh,SENP1 inh,HNF4A DNA FP,HNF4A confirm
COc1ccc(S(=O)(=O)N=N/C=C2\C=CC=CN2O)cc1OC,.,/,.,.,.,/
COc1ccc(C=NNc2ccc([N+](=O)[O-])cn2)cc1,/,/,.,.,72,79
Cc1cc(=O)oc2cc(NC(=O)c3cccc(F)c3)ccc12,.,.,41.8,.,41.2,34.8
CCC(CC)Nc1ccc(C(CC(N)=O)NC(=O)Cc2ccc(Br)cc2)cc1[N+](=O)[O-] (centres undefined),.,.,.,.,52.0,36.8
CCOc1ccc(NC(=O)CN(C)C(=O)c2ccccc2OCCOc2ccccc2)cc1OCC,.,/,.,.,.,/
O=C(CN1C(=O)S/C(=C\c2ccccn2)C1=O)Nc1ccccc1,.,/,.,.,.,/
CC(=O)Nc1cc2c(cc1[N+](=O)[O-])-c1ccc(F)cc1C2,.,/,.,.,32.5,39.2
COc1ccc(-n2c(COc3ccccc3)n[nH]c2=S)cc1,.,.,.,.,.,/
O=c1/c(=C\c2cccnc2)sc2nc3ccccc3n12,.,/,.,.,.,/
Cc1ccc(Nc2c(-c3ccc(C)o3)nc3ncccn23)cc1,.,.,.,.,.,/
CCS(=O)(=O)Nc1cccc(C2=NN(S(=O)(=O)CC)C(c3ccccc3)C2)c1 (centres undefined),.,.,.,.,55.4,78.6
O=C(NC1CCCC1)c1cccc2c1C(=O)c1ccc(N3CCCCC3)cc1S2(=O)=O,/,/,.,.,52.1,53.9
N=c1n(CC(=O)c2ccc([N+](=O)[O-])cc2)c2ccccc2n1Cc1ccc(Cl)cc1,/,.,.,.,39.7,118.8
O=C(NC1CCCC1)C(c1ccccc1)N(C(=O)c1csnn1)c1ccccc1F (centres undefined),.,.,.,.,.,/
COc1cc(/C=C(\C#N)c2nc3ccccc3[nH]2)ccc1OC(=O)c1ccco1,.,.,.,.,38.5,52.1
O=C1/C(=C\c2cccc(O)c2)SC(=S)N1Cc1ccccc1,.,.,.,.,.,/
CN(C)CCNc1ncnc2c1ncn2[C@H]1CN(Cc2ccc(-c3ccccc3)cc2)C[C@@H](CO)O1,.,/,.,.,.,/
O=C(NN=Cc1c(O)ccc2ccccc12)c1ccc2c(c1)OCO2,.,/,.,.,.,/
O=C1/C(=C\c2cccc(O)c2O)SC(=S)N1Cc1ccccc1,.,.,.,.,.,/
CC(C)[C@H](NC(=O)OC(C)(C)C)c1cc(C(=O)N[C@@H](C)c2ccccc2)c(N)s1,/,/,.,.,40.6,37.0
O=C1/C(=C/c2ccc(O)cc2)SC(=S)N1Cc1cccnc1,.,.,.,.,51.5,60.9
C#CCOCCOCCOCCNc1nc(N2CCN(C(=O)[C@H](CCCCN)n3cc([C@@H](N)C(C)CC)nn3)CC2)nc(N2CCN(C(=O)[C@H](CCCCN)n3cc([C@@H](N)CC(C)C)nn3)CC2)n1 (some centres undefined),.,.,68.9,.,71.9,111.9
O=C(/C=C/c1ccc(OCCCF)cc1)Nc1ccnc(-c2cccnc2)n1,.,.,.,.,36.2,52.1
COc1ccc(OC)c(NC(=O)C(C)OC(=O)c2cc3ccccc3[nH]2)c1 (centres undefined),.,/,.,.,.,/
COCCN(CCOC)Cc1cc(=O)oc2cc(C)ccc12,.,/,.,.,.,/
SMILES,Rpn11 block,TPT1 inhibitor,CSN deneddyl inh,SENP1 inh,HNF4A DNA FP,HNF4A confirm
O=C(Nc1nccs1)c1cc(-c2ccccn2)nc2c(Cl)cccc12,.,.,.,.,72,45
Cn1cc(/C=N/NC(=O)c2cc3cc(Br)ccc3o2)c2ccccc21,.,.,.,.,.,/
Cc1ccc(-n2nnnc2C(=Cc2ccc(N(C)C)cc2)c2nnnn2-c2ccc(C)cc2)cc1,/,.,.,.,.,/
CC(=O)Oc1ccc(C(=O)Nc2ccccc2C(=O)N2CCCCC2)cc1,.,.,.,.,.,/
O=C(Nc1ccc([N+](=O)[O-])cc1)C(Cc1ccccc1)N1C(=O)c2cccc3cccc(c23)C1=O (centres undefined),/,.,.,.,54.3,93.7
COc1cccc(/C=C2\SC(=S)N(CCCC(=O)Nc3cc(C)on3)C2=O)c1,/,.,35.7,.,47.2,66.9
OC[C@@H]1CN(Cc2cccnc2)C[C@H](n2cnc3c(N4CCN(c5ccccc5)CC4)ncnc32)O1,.,/,.,.,.,/
Cc1cc(C)n2c(NCc3ccccc3)c(-c3cc4ccccc4o3)nc2n1,/,/,.,.,61.1,64.6
Cc1ccc(NC(=O)c2ccc(NCC3CCCO3)c([N+](=O)[O-])c2)cc1Cl (centres undefined),/,.,40.8,.,36.9,53.7
Clc1cc(Cl)cc(C2=NCCC(c3ccccc3)O2)c1 (centres undefined),/,.,/,/,/,/
Cc1ccc2sc(N(CCCN(C)C)C(=O)c3nc4ccccc4s3)nc2c1C,.,.,107.0,.,216.9,205.1
COc1ccccc1NC(=O)Cn1cnc2sc(C(=O)Nc3cc(OC)c(OC)c(OC)c3)c(C)c2c1=O,.,.,.,.,.,/
NC(=O)CC(NC(=O)Cc1cccc2ccccc12)c1ccc(NC2CCCCC2)c([N+](=O)[O-])c1 (centres undefined),.,.,.,.,50.8,55.8
COc1ccc(/C=C(\C#N)C(=O)Nc2cccnc2)cc1,.,.,.,.,.,/
OC(COc1ccc(C2C=CCC2)cc1)CN1CCCCC1 (centres undefined),.,.,.,.,41.7,39.2
Cc1cc(NC(=O)c2cc(-c3ccccn3)nc3c(Cl)cccc23)no1,.,.,.,.,.,/
Cc1cc(/C=C2/NC(=S)NC2=O)c(C)n1-c1cccnc1,/,.,.,.,49.4,97.7
O=C(N[C@@H](c1ccccc1)[C@H](O)c1ccccc1)[C@@H]1CCCN1C(=O)OCc1ccccc1,.,.,.,.,.,/
CCN(CC)c1ccc(NC(=O)CCCOc2cccc(C)c2)cc1,.,/,.,.,.,/
N=c1n(CC(=O)c2ccc([N+](=O)[O-])cc2)c2ccccc2n1Cc1ccccc1,/,.,.,.,67.6,106.9
